Source: PMC3549632 (Biochemistry, 2012)
Like-named read-outs stand apart in the source and are kept apart here.

Key:
SULT1A1 [1] = molecular target: T1, SULT1A1 (Homo sapiens, UniProt P50225); format: binding
Summary of the method: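 Purified tag-cleaved human SULT1A1 in 5.0 mM MgCl2, 25 mM potassium phosphate pH 7.4, 0 or 125 μM PAP, 25 ± 2 °C. Ligand titrated from ethanol:water (1:1), final ethanol <0.5%. Intrinsic fluorescence quenching read at λex 290 nm. Triplicate titrations averaged, ΔI/ΔImax vs total ligand least-squares fit with a quadratic single-site-per-monomer model, giving apparent […].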

SULT1A1 [2] = molecular target: T1, SULT1A1; experiment: Presteady state; format: binding; conditions: for koff: pH 7.4, 25 °C
SULT1A1 [3] = molecular target: T1, SULT1A1; experiment: SULT1A1 intrinsic hydrolysis of PAPS; format: biochemical; conditions: saturating 35S-PAPS (7.0 μM), MgCl2 5.0 mM, KPO4 25 mM, pH 7.4, 25 °C
[4] = pH 7.4, enzyme species PAPS·E (saturating PAPS)

T1 sequence (P50225 whole entry): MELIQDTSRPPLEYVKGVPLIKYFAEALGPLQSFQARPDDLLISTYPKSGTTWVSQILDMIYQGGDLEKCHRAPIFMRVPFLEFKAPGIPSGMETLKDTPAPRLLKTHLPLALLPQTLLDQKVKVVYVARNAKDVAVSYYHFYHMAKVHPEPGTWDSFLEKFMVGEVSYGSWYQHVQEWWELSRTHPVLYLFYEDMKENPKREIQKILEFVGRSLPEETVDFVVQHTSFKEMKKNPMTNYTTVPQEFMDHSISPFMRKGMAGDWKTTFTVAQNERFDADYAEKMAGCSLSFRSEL

SMILES	Kd (SULT1A1 [1]) [µM]	Kd (SULT1A1 [2]) [µM]	koff (SULT1A1 [2]; pH 7.4, enzyme species E) [s⁻¹]	koff (SULT1A1 [2]; [4]) [s⁻¹]	effect of PAPS on binding on- and off-rate constants (SULT1A1 [2]; saturating PAPS)	kcat (app) for SULT1A1 hydrolysis of PAPS (SULT1A1 [3]) [s⁻¹]	Kd (SULT1A1 [1]; Kd, enzyme species E (zero PAP, open form), pH 7.4, 25 °C) [µM]	Kd (SULT1A1 [1]; Kd, enzyme species PAP·E (saturating PAP, 125 μM; closed form), pH 7.4, 25 °C) [µM]	fold decrease in apparent on-rate constant at saturating PAPS (SULT1A1 [2]; E vs PAPS·E) [fold]	Kd (SULT1A1 [2]; Kd (koff/kon), enzyme species E, calculated from rate constants) [µM]	effect of PAPS on off-rate constant (SULT1A1 [2]; saturating PAPS)
C[C@]12CC[C@@H]3c4ccc(O)cc4CC[C@H]3[C@@H]1CC[C@@H]2O [E2, estradiol]	1.7	1.3	1.6	1.9	not significantly affected	–	–	–	–	–	–
Nc1ncnc2c1ncn2[C@@H]1O[C@H](COP(=O)(O)OS(=O)(=O)O)[C@@H](OP(=O)(O)O)[C@H]1O [PAPS, 3′-phosphoadenosine 5′-phosphosulfate]	–	–	–	–	–	0.000767	–	–	–	–	–
C[C@]12CC[C@@H]3c4ccc(O)cc4C[C@@H](CCCCCCCCC[S+]([O-])CCCC(F)(F)C(F)(F)F)[C@H]3[C@@H]1CC[C@@H]2O (stereo partly drawn) [fulvestrant, (7R,8R,9S,13S,14S,17S)-13-methyl-7-[9-(4,4,5,5,5-pentafluoropentyl-sulfinyl)nonyl]-6,7,8,9,11,12,14,15,16,17,-decahydrocyclopenta[α]phenanthrene-3,17-diol]	–	–	1.8	1.7	–	–	0.28	6.9 ± 0.9	26	0.27	not affected
